Results on 3 molecules are retold here after ChEMBL document CHEMBL2346594, “Synthesis and evaluation of an imidazole derivative-fluorescein conjugate” (Bioorg Med Chem, 2013).

Calls of active or inactive are those of the source. The calls are words filed in the database; no cut-off is given here.

The subject of series [1] is HeLa. Kind of series: Antiproliferative activity against human HeLa cells harboring p53 mutant at 10 uM after 5 days by MTS assay. The series is classed as functional, cell-based. The method in brief: (§1)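 Cells (wild-type or mutant p53) grown in recommended medium with 10% FBS at 37 °C under 5% CO2. Compounds were kept as 1 mmol/L DMSO stocks. Cells were seeded in 96-well plates and treated with serial concentrations (highest 10 µM) for 5 days, then read by MTS. Viability is % of untreated controls, mean SD, n = 4.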
A general note: Tetrazolium assays rely on reduction of a dye to a coloured formazan, in cell work by metabolically active cells.

The subject of series [2] is SJSA-1. Description: Antiproliferative activity against human SJSA1 cells expressing wild type p53 after 5 days by MTS assay. Format: functional, cell-based. The gist of the method: as §1
Series [3] relates to RKO. Description: Antiproliferative activity against human RKO cells expressing wild type p53 after 5 days by MTS assay. Format: functional, cell-based. The method in brief:
as §1

The test system of series [4] is HCT-116. Description: Antiproliferative activity against human HCT116 cells expressing wild type p53 after 5 days by MTS assay. The series is classed as functional, cell-based. The method in brief:
as §1

The test system of series [5] is SW480. Kind of series: Antiproliferative activity against human SW480 cells harboring p53 mutant at 10 uM after 5 days by MTS assay. The series is classed as functional, cell-based. The method in brief:
as §1

Series [6] is filed under the species Homo sapiens. Kind of series: Antiproliferative activity against human MDA-MB-435S cells harboring p53 mutant at 10 uM after 5 days by MTS assay. The series is classed as functional, cell-based. The gist of the method:
as §1

For series [7], the system named is SJSA-1. Kind of series: Cellular uptake in human SJSA1 cells expressing wild type p53 at 5 uM after 1 hr by fluorometric analysis in presence of nutlin-glycine. Format: ADME, cell-based. The settings on record: sjsa-1, 1 h.
Series [8] has as its system HCT-116. Description: Cellular uptake in human HCT116 cells expressing wild type p53 at 1 to 5 uM after 1 hr by fluorometric analysis. The series is classed as ADME, cell-based. The settings on record: hct-116, 1 h. The method in brief:
(§2)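 SJSA-1 or HCT116 cells were plated at 400,000/well and attached for 24 h. Fluorescein conjugate or free FAM was added at final 1 and 5 µM for 1 h at 37 °C, with DMSO and medium-only controls. Cells were washed three times in warm PBS, scraped and counted. About 10,000 cells/well were read by fluorescence at 485/520 nm; 3 runs per sample.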

For series [9], the system named is SJSA-1. Description: Cellular uptake in human SJSA1 cells expressing wild type p53 at 1 to 5 uM after 1 hr by fluorometric analysis. The series is classed as ADME, cell-based. To be noted: sjsa-1, 1 h. The gist of the method: as §2
In series [10] the test system is HCT-116. Description: Cellular uptake in human HCT116 cells expressing wild type p53 at 5 uM after 1 hr by fluorometric analysis in presence of nutlin-glycine. The settings on record: hct-116, 1 h.

For the molecule `COc1ccc(C2=N[C@@H](c3ccc(Cl)cc3)[C@@H](c3ccc(Cl)cc3)N2C(=O)N2CCNC(=O)C2)c(OC(C)C)c1` (relative stereo), the outcome in [1], in [5] and in [6] was inactive. The Activity result in series [2], in [3] and in series [4] was “Dose-dependent effect” throughout.

Regarding `CCOc1cc(OC)ccc1C1=N[C@@H](c2ccc(Br)cc2)[C@@H](c2ccc(Br)cc2)N1C(=O)N1CCN(CCOC(=O)CN)CC1` (relative stereo), the outcome in [1], in [5] and in series [6] was inactive. Further, the Activity entry in series [2], in series [3] and in [4] was “Dose-dependent effect” each time.

`CCOc1cc(OC)ccc1C1=N[C@@H](c2ccc(Br)cc2)[C@@H](c2ccc(Br)cc2)N1C(=O)N1CCN(CCOC(=O)CNC(=O)c2ccc(C(=O)O)c(-c3c4ccc(=O)cc-4oc4cc(O)ccc34)c2)CC1` (relative stereo): the Drug uptake entry is recorded as “Not Active” in series [7], “Active” in series [8], “Active” in series [9] and “Not Active” in series [10].
